Consider three compounds from ChEMBL document CHEMBL1146543, “New antimycobacterial and antimalarial 8,9-secokaurane diterpenes from Croton kongensis” (J Nat Prod, 2003).

Test [1] concerns Mycobacterium tuberculosis. Put plainly: Antimycobacterial activity against Mycobacterium tuberculosis H37Ra by Microplate Alamar Blue Assay. Format: functional. In short, it runs like this: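 Microplate Alamar Blue assay with MIC as the endpoint; isoniazid and kanamycin sulfate were run as reference drugs.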
For orientation: Alamar Blue is a resazurin reagent that responds to reducing activity.

The test system of the next test is Plasmodium falciparum. Put plainly: Antimalarial activity against multidrug-resistant Plasmodium falciparum K1 by [3H]hypoxanthine uptake. Format: functional, organism-based. In short, it runs like this: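 Parasites kept in continuous in vitro culture (Trager–Jensen method); microculture radioisotope assay with growth read as [3H]-hypoxanthine uptake.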
A further test deals with KB. Put plainly: Cytotoxicity against human KB cells. Format: functional, cell-based. A digest of the protocol: (§1)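 Colorimetric cytotoxicity assay run on Vero, KB and BC cell lines, with ellipticine as the reference compound. The result is reported as IC50.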
Test [2] is described as follows: Cytotoxicity against human BC cells. Format: functional, cell-based. A digest of the protocol:
as §1

The test system of a further test is Vero. Put plainly: Cytotoxicity against african green monkey Vero cells. Format: cell-based. The note with it: Chlorocebus sabaeus. A digest of the protocol: as §1

Values after ≈ are worked out from the molar mass of the structure shown.

As a reminder, the MIC is the lowest concentration found to suppress growth. What is called IC50 is the concentration needed to halve the response being measured.

Turning to `NC[C@H]1O[C@H](O[C@H]2[C@H](O)[C@@H](O[C@H]3O[C@H](CO)[C@@H](O)[C@H](N)[C@H]3O)[C@H](N)C[C@@H]2N)[C@H](O)[C@@H](O)[C@@H]1O.O=S(=O)(O)O` [KANAMYCIN SULFATE], it took 2 µg/mL to inhibit growth in test [1] (MIC). `C[C@@H]1CC[C@H]2[C@@H](C)C(=O)O[C@@H]3O[C@@]4(C)CC[C@@H]1[C@]32OO4` [ARTEMISININ] registered an IC50 in the test on Plasmodium falciparum of 0.001 µg/mL (≈ 0.00354 µM).

On to `Cc1c2ccncc2c(C)c2c1[nH]c1ccccc12` [ELLIPTECINE], for which the IC50 (in the test on KB; in test [2]; in the test with Vero) was 0.2 µg/mL (≈ 0.812 µM) in each case.
